Here are results for six compounds from ChEMBL document CHEMBL1158715, “Eremophilane-type sesquiterpene derivatives from Senecio aegyptius var. discoideus” (J Nat Prod, 2005).

Assay type in all cases: functional, organism-based
In assay [1] the test system is Bacillus cereus. The assay can be described thus: Antimicrobial activity against Bacillus cereus El-U 8180 at 400 ug/ml. The procedure, abridged: (§1)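 Filter paper disk diffusion on nutrient agar seeded with the test bacterium. Disks were soaked in the test solution for 30 s, then placed on the agar surface. Plates were incubated at 30 °C for 2 days. Five replicates were run per compound at each concentration. Ampicillin at 200 and 400 μg/mL served as the reference.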

Assay [2] concerns Serratia sp. Kind of assay: Antimicrobial activity against Serratia El-U 9213 at 200 ug/ml. The essentials: as §1
For assay [3], the system named is Serratia sp. Kind of assay: Antimicrobial activity against Serratia El-U 9213 at 400 ug/ml. The procedure, abridged: as §1
In assay [4] the test system is Bacillus cereus. The assay can be described thus: Antimicrobial activity against Bacillus cereus El-U 8180 at 200 ug/ml. The essentials:
as §1

Active and inactive are the calls of the source. The rule behind the calls is not given here.

As to `CO[C@@]12C=C3[C@H](O)CC[C@H](C)[C@@]3(C)CC1=C(C)C(=O)O2`, the outcome in the assay on Bacillus cereus [1], with Serratia sp. [2], in the assay with Serratia sp. [3] and in the assay on Bacillus cereus [4] was Active.

As to `CC1=C2C[C@]3(C)[C@@H](C)CC[C@H]4O[C@]43C[C@@]2(O)OC1=O`, the outcome in the assay with Bacillus cereus [1], in the assay on Serratia sp. [2], with Serratia sp. [3] and in the assay with Bacillus cereus [4] was Active.

Turning to `CO[C@@]12C[C@@H]3C(=O)CC[C@H](C)[C@@]3(C)CC1=C(C)C(=O)N2`, the result in the assay with Bacillus cereus [1] and with Bacillus cereus [4] was Active. Further, the result in the assay with Serratia sp. [2] and with Serratia sp. [3] was inactive.

Turning to `CC1=C2C[C@@]3(C)C(=C[C@H]2OC1=O)[C@H](O)CC[C@@H]3C`, the result with Bacillus cereus [1] and in the assay with Bacillus cereus [4] was Active. For the same compound, the result in the assay with Serratia sp. [2] and with Serratia sp. [3] was inactive.

As for `CC1=C2C[C@@]3(C)C(=C[C@@]2(O)OC1=O)[C@H](O)CC[C@@H]3C`, the result with Bacillus cereus [1], with Serratia sp. [2], with Serratia sp. [3] and in the assay with Bacillus cereus [4] was Active.

Regarding `CO[C@@]12C[C@@]34O[C@@H]3CC[C@H](C)[C@@]4(C)CC1=C(C)C(=O)O2`, the outcome with Bacillus cereus [1] and with Bacillus cereus [4] was Active. Besides, the result with Serratia sp. [2] and in the assay on Serratia sp. [3] was inactive.
